In ChEMBL document CHEMBL1649282, “OXA-143, a novel carbapenem-hydrolyzing class D beta-lactamase in Acinetobacter baumannii” (2009):
Values after ≈ are worked out from the molar mass of the structure shown.

Tests used:
Format in all cases: functional
[1] = tested on: Acinetobacter baumannii; test: Antimicrobial activity against Acinetobacter baumannii ATCC 19606 by Etest method; conditions: ATCC 19606 = CIP 70.34 = JCM 6841
Outline: (§1)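 MICs of β-lactams determined by Etest following the manufacturer's instructions. Reference strains A. baumannii ATCC 19606 and E. coli TOP10 were tested alongside transformants carrying the cloned blaOXA-143: ATCC 19606 with pPH98 and TOP10 with pPH-1. For pPH-1 constructs, TOP10 transformants were selected on 50 μg/ml amoxicillin plus 30 μg/ml kanamycin.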

[2] = tested on: Acinetobacter baumannii; test: Antimicrobial activity against Acinetobacter baumannii ATCC 19606 harboring plasmid PH98 by Etest method; conditions: ATCC 19606 = CIP 70.34 = JCM 6841; outline: as §1
[3] = tested on: Escherichia coli; test: Antimicrobial activity against Escherichia coli TOP10 by Etest method; outline: as §1
[4] = tested on: Escherichia coli; test: Antimicrobial activity against Escherichia coli TOP10 harboring plasmid PH1 by Etest method; outline: as §1
[5] = tested on: Acinetobacter baumannii; test: Antimicrobial activity against Acinetobacter baumannii […] by Etest method
Outline: (§2)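 Etest MICs were read following the manufacturer's instructions. A. baumannii 135040 is a blood-culture clinical isolate from a Brazilian ICU (2004); A. baumannii ATCC 19606 served as the reference strain.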

[6] = tested on: Acinetobacter baumannii; test: Antimicrobial activity against Acinetobacter baumannii […] by Etest method in presence of 4 ug/ml beta-lactamase inhibitor Tazobactam; outline: as §2
[7] = tested on: Acinetobacter baumannii; test: Antimicrobial activity against Acinetobacter baumannii ATCC 19606 by Etest method in presence of 4 ug/ml beta-lactamase inhibitor Tazobactam; conditions: ATCC 19606 = CIP 70.34 = JCM 6841; outline: as §2
[8] = tested on: Acinetobacter baumannii; test: Antimicrobial activity against Acinetobacter baumannii ATCC 19606 harboring plasmid PH98 by Etest method in presence of 4 ug/ml beta-lactamase inhibitor Tazobactam; conditions: ATCC 19606 = CIP 70.34 = JCM 6841
Outline: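 Susceptibility by Etest, run according to the manufacturer's instructions. The recipient strain is A. baumannii ATCC 19606 carrying recombinant plasmid pPH98. The same strain without the plasmid served as the reference. MICs for this strain were also determined by agar dilution following CLSI guidelines.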

[9] = tested on: Escherichia coli; test: Antimicrobial activity against Escherichia coli TOP10 harboring plasmid PH1 by Etest method in presence of 4 ug/ml beta-lactamase inhibitor Tazobactam
Outline: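 Susceptibility was read by Etest, following the manufacturer's instructions. The test strain was E. coli TOP10 carrying recombinant plasmid pPH-1, which expresses blaOXA-143 from A. baumannii clinical isolate 135040 at a high level. The gene was introduced by Zero Blunt TOPO cloning, and transformants were selected on 50 μg/ml amoxicillin plus 30 μg/ml kanamycin.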

[10] = tested on: Escherichia coli; test: Antimicrobial activity against Escherichia coli TOP10 by Etest method in presence of 4 ug/ml beta-lactamase inhibitor Tazobactam
Outline: (§3)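 Susceptibility was read by Etest, following the manufacturer's instructions. E. coli TOP10 without plasmid served as the reference host strain.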

[11] = tested on: Escherichia coli; test: Antimicrobial activity against Escherichia coli TOP10 harboring plasmid PH1 by Etest method in presence of 4 ug/ml beta-lactamase inhibitor clavulanic acid; outline: as §1
[12] = tested on: Acinetobacter baumannii; test: Antimicrobial activity against Acinetobacter baumannii […] by Etest method in presence of 4 ug/ml beta-lactamase inhibitor clavulanic acid; outline: as §2
[13] = tested on: Acinetobacter baumannii; test: Antimicrobial activity against Acinetobacter baumannii ATCC 19606 harboring plasmid PH98 by Etest method in presence of 4 ug/ml beta-lactamase inhibitor clavulanic acid; conditions: ATCC 19606 = CIP 70.34 = JCM 6841; outline: as §1
[14] = tested on: Escherichia coli; test: Antimicrobial activity against Escherichia coli TOP10 by Etest method in presence of 4 ug/ml beta-lactamase inhibitor clavulanic acid; outline: as §3
[15] = tested on: Acinetobacter baumannii; test: Antimicrobial activity against Acinetobacter baumannii ATCC 19606 by Etest method in presence of 4 ug/ml beta-lactamase inhibitor clavulanic acid; conditions: ATCC 19606 = CIP 70.34 = JCM 6841; outline: as §2

| SMILES | MIC [1] | MIC [2] | MIC [3] | MIC [4] | MIC [5] | MIC [6] | MIC [7] | MIC [8] | MIC [9] | MIC [10] | MIC [11] | MIC [12] | MIC [13] | MIC [14] | MIC [15] |
| --- | --- | --- | --- | --- | --- | --- | --- | --- | --- | --- | --- | --- | --- | --- | --- |
| C[C@@H](O)[C@H]1C(=O)N2C(C(=O)O)=C(S[C@@H]3CN[C@H](C(=O)N(C)C)C3)[C@H](C)[C@H]12 [MEROPENEM] | 0.19 µg/mL (≈ 0.495 µM) | 32 µg/mL (≈ 83.4 µM) | 0.12 µg/mL (≈ 0.313 µM) | 2 µg/mL (≈ 5.22 µM) | > 32 µg/mL | – | – | – | – | – | – | – | – | – | – |
| CCN1CCN(C(=O)N[C@@H](C(=O)N[C@@H]2C(=O)N3[C@@H]2SC(C)(C)[C@@H]3C(=O)O)c2ccccc2)C(=O)C1=O [PIPERACILLIN] | 4 µg/mL (≈ 7.73 µM) | 16 µg/mL (≈ 30.9 µM) | 1 µg/mL (≈ 1.93 µM) | 8 µg/mL (≈ 15.5 µM) | > 256 µg/mL | > 256 µg/mL | 4 µg/mL | 8 µg/mL | 2 µg/mL | 0.5 µg/mL | – | – | – | – | – |
| C[C@@H](O)[C@H]1C(=O)N2C(C(=O)O)=C(SCCNC=N)C[C@H]12 [IMIPENEM ANHYDROUS] | 0.19 µg/mL (≈ 0.635 µM) | 32 µg/mL (≈ 107 µM) | – | 2 µg/mL (≈ 6.68 µM) | > 32 µg/mL | – | – | – | – | – | – | – | – | – | – |
| CO/N=C(\C(=O)N[C@@H]1C(=O)N2C(C(=O)[O-])=C(C[N+]3(C)CCCC3)CS[C@H]12)c1csc(N)n1 [CEFEPIME] | 1 µg/mL (≈ 2.08 µM) | 2 µg/mL (≈ 4.16 µM) | – | 0.12 µg/mL (≈ 0.25 µM) | 4 µg/mL (≈ 8.32 µM) | – | – | – | – | – | – | – | – | – | – |
| CO/N=C(\C(=O)N[C@@H]1C(=O)N2C(C(=O)O)=C(COC(C)=O)CS[C@H]12)c1csc(N)n1 [CEFOTAXIME] | 8 µg/mL (≈ 17.6 µM) | 16 µg/mL (≈ 35.1 µM) | 0.12 µg/mL (≈ 0.263 µM) | 0.12 µg/mL (≈ 0.263 µM) | > 256 µg/mL | – | – | – | – | – | – | – | – | – | – |
| CC1(C)S[C@@H]2[C@H](NC(=O)[C@H](C(=O)O)c3ccsc3)C(=O)N2[C@H]1C(=O)O [TICARCILLIN] | 4 µg/mL (≈ 10.4 µM) | > 256 µg/mL | 4 µg/mL (≈ 10.4 µM) | 128 µg/mL (≈ 333 µM) | > 256 µg/mL | – | – | – | – | – | – | – | – | – | – |
| CC1(C)S[C@@H]2[C@H](NC(=O)[C@H](N)c3ccc(O)cc3)C(=O)N2[C@H]1C(=O)O [AMOXICILLIN] | 32 µg/mL (≈ 87.6 µM) | > 256 µg/mL | 4 µg/mL (≈ 10.9 µM) | > 512 µg/mL | > 256 µg/mL | – | – | – | – | – | > 512 µg/mL | > 256 µg/mL | > 256 µg/mL | 4 µg/mL | 8 µg/mL |
| CC(C)(O/N=C(\C(=O)N[C@@H]1C(=O)N2C(C(=O)[O-])=C(C[n+]3ccccc3)CS[C@H]12)c1csc(N)n1)C(=O)O [CEFTAZIDIME] | 2 µg/mL (≈ 3.66 µM) | 2 µg/mL (≈ 3.66 µM) | 0.06 µg/mL (≈ 0.11 µM) | 0.12 µg/mL (≈ 0.22 µM) | 256 µg/mL (≈ 468 µM) | – | – | – | – | – | – | – | – | – | – |
